TAAR1 antagonist: antagonists of human TAAR1; Q96RJ0; inhibition, % at 3 µM; hit rate 1.5% among 360,000; CHO RD-HGA16 TAAR1, Fluo-8 calcium fluorescence, antagonist;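 active means inhibition above a per-plate cutoff, the mean inhibition of test compounds on that plate plus 3 SD, cut at about 49% in these data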;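 further: 0% = DMSO plus EC80 beta-PEA response and 100% = DMSO alone without agonist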
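Assay system: CHO-derived RD-HGA16 cells stably expressing human TAAR1 plus Gα16. Timing: 140 s kinetic read after compound, 140 s after agonist. Technique: kinetic Fluo-8 calcium fluorescence measurement. Measure: % inhibition of agonist calcium response.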
OX1R antag-1: blocks the human orexin 1 receptor; AID 434989; CHO/OX1R cells, Fluo-8 calcium fluorescence, orexin A; hit rate 0.43% among 330,000; inhibition, % at 5 µM;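 active means inhibition above its plate's threshold, mean inhibition of all tested compounds on the plate plus 3 SD, cut at about 37% in these data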;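 further: 0% = orexin A challenge wells and 100% = SB-334867-A antagonist wells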
Target sequence (O43613 whole entry, looked up): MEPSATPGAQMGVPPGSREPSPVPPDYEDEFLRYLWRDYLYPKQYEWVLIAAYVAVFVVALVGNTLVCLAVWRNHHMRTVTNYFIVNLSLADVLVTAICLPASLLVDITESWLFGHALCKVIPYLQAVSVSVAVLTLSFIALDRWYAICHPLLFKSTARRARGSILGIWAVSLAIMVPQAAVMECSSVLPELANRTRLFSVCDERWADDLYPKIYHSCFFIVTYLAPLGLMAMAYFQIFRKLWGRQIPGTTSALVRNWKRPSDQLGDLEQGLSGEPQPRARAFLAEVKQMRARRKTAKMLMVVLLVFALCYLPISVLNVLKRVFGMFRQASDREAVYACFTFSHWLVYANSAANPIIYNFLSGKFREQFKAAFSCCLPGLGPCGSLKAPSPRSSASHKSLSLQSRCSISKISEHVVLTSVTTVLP
OX1R antag-2: antagonists of human orexin 1 receptor (OX1R); OX1R-expressing cells, FRET antagonist read-out; O43613; hit rate 1.8% among 330,000; inhibition, % at 6.6 µM; in the data active means inhibition mostly above about 38%, no sharp cut-off; inactive means mostly below about 40%;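 further: 0% = agonist challenge alone and 100% = reference antagonist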
TAAR1 ag: human TAAR1 agonism | Q96RJ0 | CHO RD-HGA16 TAAR1, Fluo-8 calcium fluorescence; vehicle wells 0%, saturating PEA agonist 100% | activation, % at 3 µM | hit rate 0.99% among 360,000;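 active means activation above the mean activation of all test compounds in the run plus 3 SD, cut at about 38% in these data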
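Test system: RD-HGA16 (CHO) cells co-expressing Gα16 and hTAAR1 / Benchmarks: DMSO vehicle as 0%, PEA at EC100 as 100% / Repeats: no replicates (n 1) / Measure: % activation from peak over basal fluorescence ratio, DMSO-to-PEA scaled / Timing: 17-24 h plating, Fluo-8 75 min 37 °C, 30 min RT / Technique: kinetic Fluo-8 calcium fluorescence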
CHO parental Ca: signal in parental CHO cells, OX1R antagonist counter-screen. parental CHO-K1, ATP-induced calcium, Fluo-8 fluorescence. inhibition, % at 5.6 µM. hit rate 0.63% among 330,000;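 active means inhibition above that plate's mean sample inhibition plus 3 SD, cut at about 26% in these data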;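 further: 0% = ATP-challenged DMSO wells and 100% = DMSO wells without ATP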
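Assay system: parental CHO cells; Read-out basis: percent inhibition of ATP-evoked calcium rise, normalized to controls; Benchmarks: ATP and no-ATP DMSO wells; Compound dosing: single nominal dose of 5.6 µM per compound; Signal: Fluo-8 calcium dye fluorescence; Also added: ATP as calcium-mobilizing challenge; Repeats: singlicate.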
TAAR1 ag confirm: human TAAR1 agonism, confirmed; shares compounds with TAAR1 ag; CHO RD-HGA16 TAAR1, Fluo-8 calcium fluorescence; scaled: DMSO 0%, maximal phenethylamine 100%; activation, % at 3 µM; hit rate 82% among 2,400; AID 651783;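 active means activation above a cutoff set at the run's mean compound activation plus 3 SD, cut at about 39% in these data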
Ga16 nonsel ag: counter-screen for TAAR1 agonists: nonselective agonists in parental cells | shares compounds with TAAR1 ag | CHO-Ga16 parental, Fluo-8 calcium fluorescence; normalized to maximal ATP response, DMSO zero | hit rate 50% among 2,400 | activation, % at 3 µM | AID 651787;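 active means activation above the run cutoff, the mean activation over all tested wells plus 3 SD, cut at about 12% in these data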;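 further: 0% = DMSO wells and 100% = maximal ATP response on the peak over basal ratio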
TAAR1 desens: counter-screen for human TAAR1 agonists: agonists that desensitize TAAR1; shares compounds with TAAR1 ag; CHO RD-HGA16 hTAAR1, Fluo-8 calcium, beta-PEA response inhibition; inhibition, % at 3 µM; hit rate 46% among 2,400; AID 651951;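 active means inhibition above the run cutoff, the mean inhibition of all test compounds plus 3 SD, cut at about 49% in these data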;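 further: beta-PEA stimulus applied at its EC80; loss of beta-PEA calcium signal after compound pretreatment read as receptor desensitization; 0% = DMSO with beta-PEA at EC80 and 100% = DMSO alone without agonist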
Ga16 nonsel ant: nonselective Ga16 antagonist in TAAR1 agonist counter-screen. shares compounds with TAAR1 ag. CHO-Ga16 ATP-induced calcium, Fluo-8 fluorescence. inhibition, % at 3 µM. hit rate 39% among 2,400. AID 651952;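 active means inhibition above the plate's mean compound inhibition plus 3 SD, computed per plate, cut at about 22% in these data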;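 further: 0% = EC80 ATP with DMSO and 100% = DMSO wells without ATP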
* hit, by the source's call; x = no result shown; + = active, no number; ! = a repeat was not active. Only some compounds are listed: those with a hit (about 3.9% of all), similar ones and a draw of the others.

SMILES	TAAR1 antagonist	OX1R antag-1	OX1R antag-2	TAAR1 ag	CHO parental Ca	TAAR1 ag confirm	Ga16 nonsel ag	TAAR1 desens	Ga16 nonsel ant
O=C(c1ccc(S(=O)(=O)Nc2ccccc2)cc1)N1CCCC(C(F)(F)F)C1 (stereo unspecified)	65*	3	14	116*	7	99*	58*	57*	30*
O=C(Nc1cccc(C(F)(F)F)c1)c1cc(Br)cc2c1OCC2	-10	-9	7	1	8	x	x	x	x
O=C(CC1Nc2ccccc2NC1=O)NCCc1ccccc1 (stereo unspecified)	57*	-12	29	91*	-11	98*	2	74*	-8
CCOC(=O)c1cnn(-c2ncnc3sc4c(c23)CCC4)c1N	-2	-13	14	5	-9	x	x	x	x
Cc1ccccc1C(=O)N[C@H](C(=O)N1CCC[C@H]1C(=O)NCc1ccccc1)c1ccccc1	-37	x	x	2	x	x	x	x	x
CC(C)C[C@@H](CNCC(=O)[C@H](Cc1ccccc1)NC(=O)c1[nH]cnc1C(=O)N[C@H](CN)CC(C)C)NC(=O)c1nc[nH]c1C(=O)N[C@@H](CC(=O)O)C(=O)O	-14	x	x	0	x	x	x	x	x
Cc1cccc(NC(=S)N(C)C)c1C	-38	-17	-2	1	-11	x	x	x	x
Cc1ccc(NC(=O)CSc2ccc(C(N)=O)cc2[N+](=O)[O-])cc1	6	-23	21	2	-3	x	x	x	x
Cn1nc(C(F)(F)F)c(-c2ccc(F)cc2)c1NC(=O)c1ccco1	-24	-13	3	0	-6	x	x	x	x
CC(C)NC(=O)C1(C)CCCCN1Cc1ccc(OCc2ccccc2)cc1 (stereo unspecified)	-26	x	x	4	x	x	x	x	x
CCOC(=O)c1ccc(NC(=O)OC[C@@H]2CSCCS(=O)(=O)N2)cc1	7	x	x	17	x	x	x	x	x
CC(C)(C)NC(=O)CN(C(=O)CNS(=O)(=O)c1ccc(Cl)cc1)c1ccc2c(c1)OCCO2	6	-23	24	72*	-22	100*	45*	25	8
CCCCc1c(-c2ccc(OC)c(OC)c2)ncn1CCc1ccccc1OC	58*	x	x	59*	x	64*	7	68*	42*
COc1cc2ccccc2cc1C(=O)OCC(=O)N(CC(C)C)c1c(N)n(Cc2ccccc2)c(=O)[nH]c1=O	18	5	42	20	-10	x	x	x	x
O=C(CCCCC(=O)NCCc1ccccc1)NCCc1ccccc1	2	-16	6	10	-10	x	x	x	x
O=C(NNC(=O)c1cc(-c2ccncc2)nc2ccccc12)Nc1ccc(F)cc1	21	-31	24	8	-21	x	x	x	x
CC(=O)Nc1ccc(Nc2cc(N(C)C)c3nonc3c2[N+](=O)[O-])cc1	-5	x	x	0	x	x	x	x	x
O=C1[C@H](Cc2ccccc2)NCCCC[C@H](c2ccc(Cl)cc2)N1Cc1ccccc1	0	x	x	2	x	x	x	x	x
O=[N+]([O-])c1ccc(/C=C/C2=NN(c3ccccc3)C(c3ccco3)C2)cc1 (stereo unspecified)	75*	80*	15	80*	69*	128*	198*	90*	95*
Cc1c(Cc2ccccc2)sc(NC(=O)c2ccco2)c1C(N)=O	3	-5	26	4	1	x	x	x	x
CCN(CC)C(=O)CSc1nc(Cc2ccccc2)nc2ccccc12	-7	x	x	3	x	x	x	x	x
O=[N+]([O-])c1ccc(CNCc2cc(Cl)ccc2O)cc1	4	-8	3	51*	0	60*	20*	20	12
Fc1ccc(CNc2nc(-c3ccccc3)nc3ccccc23)cc1	2	x	x	14	x	x	x	x	x
CCCCC(=O)Nc1ccc(C(=O)Nc2ccc(OC)cc2[N+](=O)[O-])cc1	76*	24	32	99*	27	18	4	26	20
CN1C(=O)[C@@]2(C3=C(CCCC3=O)OC3=C2C(=O)CC(C)(C)C3)c2ccccc21	-18	x	x	0	x	x	x	x	x
SMILES	TAAR1 antagonist	OX1R antag-1	OX1R antag-2	TAAR1 ag	CHO parental Ca	TAAR1 ag confirm	Ga16 nonsel ag	TAAR1 desens	Ga16 nonsel ant
O=C(COC(=O)c1ccc2c(c1)OCCO2)NC1CCCCC1	-11	-8	-3	-1	-3	x	x	x	x
Cc1ccccc1NC(=O)CSc1nnc(-c2ccccc2)n1-c1ccccc1	-8	-35	26	3	-20	x	x	x	x
CC(Cc1ccccc1)N/C=C1/CC(=O)NC1=O (stereo unspecified)	54*	-4	9	83*	2	91*	3	40	-2
Brc1ccc2ncnc(Nc3cccc4ccccc34)c2c1	1	-33	16	53*	-34	15	30*	2	5
O=c1cc(N/N=C/c2ccccc2)[nH]c(=O)[nH]1	31	-10	8	58*	-8	84*	15*	90*	7
NC(N)=N/N=C/c1c(Cl)cccc1Cl	54*!	-11	6	61*	-7	88*	2	91*	9
O=c1nc(N2CCCCC2)nc(Nc2ccccc2)[nH]1	69*	3	9	66*	-5	73*	1	80*	8
CC(C)(C)c1ccc(S(=O)(=O)Nc2ccc(C(O)(C(F)(F)F)C(F)(F)F)cc2)cc1	-11	x	x	2	x	x	x	x	x
O=C(C(=O)N1CCc2ccccc2C1)c1cn(CC(=O)N2CCCC2)c2ccccc12	0	-10	16	50*	-21	50*	3	10	11
CC1(C)C(C=C(Cl)Cl)C1C(=O)N/N=C/c1ccccc1F (stereo unspecified)	4	-23	14	2	-13	x	x	x	x
O=C(CNC(=O)c1cccc(Cl)c1)N/N=C/C=C/c1ccccc1	31	-12	12	46*	-11	77*	15*	67*	-4
O=C(CNS(=O)(=O)c1ccc([N+](=O)[O-])cc1)N/N=C\c1ccc(O)cc1	68*	7	7	68*	6	101*	39*	89*	63*
CC(C)CC1C(=O)N(Cc2cn(CCC3OCCO3)nn2)CCS(=O)(=O)N1Cc1ccc(-c2cccc(CO)c2)cc1 (stereo unspecified)	35	x	x	12	x	x	x	x	x
O=C1C=C(c2ccccc2)C(=O)N1Nc1ccccc1	16	26	27	51*	14	70*	48*	43	35*
O=C(c1ccccc1)N1CCC(=O)N(C(CO)Cc2ccccc2)CC1 (stereo unspecified)	14	-4	4	5	-15	x	x	x	x

Screening data (PubChem)
